{"source": "paper PMC9289880", "about": "(Journal of Medicinal Chemistry, 2022)", "key": {"[1]": {"target": "KRAS^G12D (Homo sapiens, UniProt P01116, G12D)", "sequence (P01116 1-188 isoform P01116-2 G12D)": "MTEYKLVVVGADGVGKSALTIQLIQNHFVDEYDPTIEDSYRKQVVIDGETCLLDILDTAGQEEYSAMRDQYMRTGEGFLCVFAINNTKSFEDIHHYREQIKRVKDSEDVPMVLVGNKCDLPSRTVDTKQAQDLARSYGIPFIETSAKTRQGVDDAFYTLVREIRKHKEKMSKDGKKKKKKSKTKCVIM", "assay": "SOS-catalyzed guanine nucleotide exchange", "format": "biochemical"}, "[2]": {"assay": "Cell homogenate stability assay", "format": "in vitro ADME", "conditions": "human", "procedure,_shortened": "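HeLa cells suspended at 1 × 10^6 cells/mL, probe-sonicated on ice until homogeneous, then frozen at −20 °C until use. Peptides incubated with the homogenate (1 × 10^6 cells/mL equivalent). Loss of parent peptide over increasing time quantified by LC-MS/MS.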"}, "[3]": {"system": "pERK, AsPC-1 cells", "assay": "AlphaScreen pERK assay in AsPC-1 cells", "format": "cell-based", "conditions": "pERK", "procedure,_shortened": "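AsPC-1 cells grown in RPMI 1640 (GlutaMAX, HEPES) with 10% FBS and penicillin/streptomycin. Seeded at 15 000 cells/well and held overnight at 37 °C, 5% CO2, then switched to serum-free medium. Compound dose-response series added acoustically, then incubated 2 and 18 h. Cells washed with DPBS and lysed with protease inhibitors. pERK (615 nm) and total ERK (535 nm) read by AlphaScreen SureFire multiplex. pERK/total ERK ratio fitted to 4-parameter logistic.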"}, "[4]": {"system": "pERK, A375 cells", "assay": "AlphaScreen pERK counter screen in A375 cells", "format": "cell-based"}, "[5]": {"system": "AsPC-1 cells", "assay": "LDH release", "format": "cell-based", "conditions": "18 h LDH release assay", "procedure,_shortened": "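AsPC-1 cells seeded at 15 000/well overnight, then dosed with a compound titration in serum-free medium at 37 °C, 5% CO2. At 18 h post dose, part of the medium was transferred and mixed 1:1 with CytoTox-ONE reagent. Plates shaken 45 min at ambient temperature and fluorescence read (ex 560/em 590 nm). Dose-response curves fitted to 4-parameter logistic.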"}, "[6]": {"system": "HeLa cells", "assay": "NanoClick cell permeability assay", "format": "in vitro ADME, Human"}, "[7]": {"conditions": "read-out: AlphaScreen (AsPC-1) 2 h IC50, AsPC-1, 2 h"}, "[8]": {"conditions": "read-out: AlphaScreen (AsPC-1) 18 h IC50, AsPC-1, 18 h"}}, "note": "Read-outs that look alike come from different tables or passages of the source. *1 amine or outer side, *2 acyl side, *3 side chain or, on linkers, in order; H or OH if unused. Where a SMILES comes first, the peptide text is derived from it. Bridges are numbered along the chain shown (N, C = ends). [ ]: non-standard residue; d: D form. Pro(3R-Ph) = O=C(O)[C@H]1NCC[C@@H]1c1ccccc1; Bip = N[C@@H](Cc1ccc(-c2ccccc2)cc1)C(=O)O; αMeS = C[C@](N)(CO)C(=O)O; CH2 = C([*:1])[*:2]"}
{"smiles": "CC[C@H](C)[C@@H]1NC(=O)[C@H](Cc2ccc(-c3ccccc3)cc2)NC(=O)[C@H](CC(C)C)NC(=O)[C@@H]2[C@@H](c3ccccc3)CCN2C(=O)[C@H](NC(=O)[C@@H](CCCNC(=N)N)NC(=O)[C@@H](CCCNC(=N)N)NC(C)=O)CSCSC[C@@H](C(=O)N[C@H](CCCNC(=N)N)C(=O)N[C@H](CCCNC(=N)N)C(N)=O)NC(=O)[C@H](C(C)C)NC(=O)[C@@H]2CCCN2C(=O)[C@H](CC(=O)O)NC(=O)[C@H](Cc2ccc(O)cc2)NC(=O)[C@](C)(CO)NC1=O", "note": "[peptide 7, Ac-rr-cyclo(c(methylene)-Prot3Ph-L-Bip-I-aMeS-YDPVC)-rr-NH2] (Ac-[dR][dR][dC][Pro(3R-Ph)]L[Bip]I[αMeS]YDPVC[dR][dR]-NH2; linker 3-13 via CH2)", "values": [{"measurement": "SOS GNE potency / binding, in words", "setting": "[1]", "result": "subnanomolar"}, {"measurement": "half-life", "setting": "[2]; tissue homogenate", "result": "> 6.2", "unit": "h"}, {"measurement": "IC50", "setting": "[3]; [7]", "result": 3.8, "unit": "µM"}, {"measurement": "IC50", "setting": "[3]; [8]", "result": 3.9, "unit": "µM"}, {"measurement": "activity in A375 counter screen, in words", "setting": "[4]", "result": "no LDH release or activity"}, {"measurement": "LDH release / membrane integrity, in words", "setting": "[5]", "result": "no LDH release"}]}
{"smiles": "CC[C@H](C)[C@@H]1NC(=O)[C@H](Cc2ccc(-c3ccccc3)cc2)NC(=O)[C@H](CC(C)C)NC(=O)[C@@H]2[C@@H](c3ccccc3)CCN2C(=O)[C@H](NC(=O)[C@@H](CCCNC(=N)N)NC(=O)[C@@H](CCCNC(=N)N)NC(=O)[C@H](CCCCN=[N+]=[N-])NC(C)=O)CSCSC[C@@H](C(=O)N[C@H](CCCNC(=N)N)C(=O)N[C@H](CCCNC(=N)N)C(N)=O)NC(=O)[C@H](C(C)C)NC(=O)[C@@H]2CCCN2C(=O)[C@H](CC(=O)O)NC(=O)[C@H](Cc2ccc(O)cc2)NC(=O)[C@](C)(CO)NC1=O", "note": "[peptide 9, Ac-Lys(N3)-rr-cyclo(c(methylene)-Prot3Ph-L-Bip-I-aMeS-YDPVC)-rr-NH2]", "values": [{"measurement": "IC50", "setting": "[1]", "result": "< 0.001", "unit": "µM"}, {"measurement": "half-life at 1 µM", "setting": "[2]; HeLa cell homogenate", "result": "> 6.2", "unit": "h"}, {"measurement": "IC50", "setting": "[3]; [7]", "result": 6.2, "unit": "µM"}, {"measurement": "IC50", "setting": "[3]; [8]", "result": 6.8, "unit": "µM"}, {"measurement": "EC50", "setting": "[6]; read-out: NanoClick (HeLa) 4 h EC50, 4 h", "result": 1.49, "unit": "µM"}, {"measurement": "EC50", "setting": "[6]; read-out: NanoClick (HeLa) 18 h EC50, 18 h", "result": 0.148, "unit": "µM"}, {"measurement": "EC50", "setting": "[6]; read-out: NanoClick permeability EC50 at 4 h, 4 h", "result": 1.5, "unit": "µM"}, {"measurement": "EC50", "setting": "[6]; read-out: NanoClick permeability EC50 at 18 h, 18 h", "result": 0.15, "unit": "µM"}]}
